Screening results: PubChem, Sanford-Burnham Center for Chemical Genomics
Apaf-1 act: activates human Apaf-1 apoptosome | O14727 | activity change, negative = activation, % at 20 µM | Apaf-1 apoptosome caspase-3 activation, DEVD-Rh110 fluorescence; stronger effect = lower value | AID 489031 | 0.31% of 330,000 active;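 active = activity change at or below -40% at 20 µM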
Target sequence (O14727 whole entry, looked up): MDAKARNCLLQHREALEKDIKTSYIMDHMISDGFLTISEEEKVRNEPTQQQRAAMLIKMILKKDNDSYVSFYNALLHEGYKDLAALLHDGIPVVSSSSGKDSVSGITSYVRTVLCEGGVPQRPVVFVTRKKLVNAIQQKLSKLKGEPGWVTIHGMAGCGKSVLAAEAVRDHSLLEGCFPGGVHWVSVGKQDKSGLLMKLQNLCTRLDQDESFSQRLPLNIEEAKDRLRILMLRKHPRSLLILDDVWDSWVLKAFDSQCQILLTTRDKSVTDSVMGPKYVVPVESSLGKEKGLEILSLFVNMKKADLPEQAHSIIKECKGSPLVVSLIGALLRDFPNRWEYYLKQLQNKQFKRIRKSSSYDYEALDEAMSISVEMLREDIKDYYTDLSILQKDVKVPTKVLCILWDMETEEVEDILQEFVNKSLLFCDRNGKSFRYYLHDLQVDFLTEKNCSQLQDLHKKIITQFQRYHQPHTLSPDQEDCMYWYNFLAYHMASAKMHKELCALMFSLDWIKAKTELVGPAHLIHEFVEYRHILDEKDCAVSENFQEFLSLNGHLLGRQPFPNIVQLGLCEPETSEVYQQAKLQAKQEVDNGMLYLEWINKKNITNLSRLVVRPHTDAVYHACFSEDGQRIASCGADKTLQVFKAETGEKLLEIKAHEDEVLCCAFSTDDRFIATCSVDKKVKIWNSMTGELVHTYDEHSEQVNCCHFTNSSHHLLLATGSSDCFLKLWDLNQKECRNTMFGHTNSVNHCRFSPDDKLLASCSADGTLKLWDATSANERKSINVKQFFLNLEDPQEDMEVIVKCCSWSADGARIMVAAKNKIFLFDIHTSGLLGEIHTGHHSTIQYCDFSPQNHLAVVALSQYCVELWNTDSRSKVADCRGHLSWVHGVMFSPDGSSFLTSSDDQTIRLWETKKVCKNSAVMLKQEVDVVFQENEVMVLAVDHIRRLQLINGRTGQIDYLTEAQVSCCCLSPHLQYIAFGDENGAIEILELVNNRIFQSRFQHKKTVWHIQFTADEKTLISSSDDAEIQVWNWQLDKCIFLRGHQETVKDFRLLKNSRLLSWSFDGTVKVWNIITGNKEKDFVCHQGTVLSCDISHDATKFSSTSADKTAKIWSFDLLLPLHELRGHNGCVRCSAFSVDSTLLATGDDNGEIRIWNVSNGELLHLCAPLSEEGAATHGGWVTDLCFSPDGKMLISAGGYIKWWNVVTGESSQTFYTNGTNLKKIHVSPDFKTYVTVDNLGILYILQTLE
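system = biochemical Apaf-1 apoptosome reconstitution | buffer or medium = 20 mM HEPES pH 7.5 with CHAPS, BSA | also added = dATP and cytochrome c as apoptosome triggers, (Z-DEVD)2-Rh110 substrate | incubation = 30 min compound preincubation and 50 min reaction, both room temperature | measured by = fluorescence, 540 nm emission, 480 nm excitation | read-out basis = Caspase-3 cleavage activity downstream of Apaf-1 activation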
Rh110 interf act: interferes with Rh110 fluorescence, flagging false Apaf-1 activators; Rh110 fluorescence interference, quenched caspase reaction, Ex480/Em540; shares compounds with Apaf-1 act; 980 tested, under 10 active; fluorescence interference (activity change), % at 20 µM, hits read low;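 active = mean activity change at or below -40% when tested at 20 µM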
Apaf-1 act conf: Apaf-1 (human) activation, single-dose confirmed; shares compounds with Apaf-1 act; reconstituted apoptosome caspase-3 activity, DEVD-Rh110 fluorescence; stronger effect = lower value; activity change, negative = activation, % at 20 µM; 5% of 980 active; AID 504617;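 active = mean activity change at or below -40%, meaning activation of 40% or more, at 20 µM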
Starred values were filed as active, the others as inactive. The list is a sample of the results.

SMILES	Apaf-1 act	others
CCCCCCCCCCCCCCCC[N+](C)(C)C	84.9
O=C1C=Cc2ccccc2C1=O	61.8
CCCCNC(=O)c1c(N)n(Cc2ccc3c(c2)OCO3)c2nc3ccccc3nc12	95.4
NC(Cc1cc(O)c(O)cc1O)C(=O)O (stereo unspecified)	84.1
N=c1n(CCO)c2ccccc2n1Cc1ccccc1	-112.5*	Rh110 interf act=8.3;Apaf-1 act conf=11.0
CCCCCn1c(N)c(C(=O)NCc2cccs2)c2nc3ccccc3nc21	69.8
O=[N+]([O-])c1ccc(N2CCCNCC2)c2ncccc12	44.9
Nc1c(C(=O)NCCCc2ccccc2)c2nc3ccccc3nc2n1Cc1cccs1	83.8
COC(=O)c1nc(-c2ccc3c(n2)C(=O)C(N)=C(OC)C3=O)c(N)c(-c2ccc(OC)c(OC)c2O)c1C	88.8
Nc1c(C(=O)OCc2ccccc2)c2nc3ccccc3nc2n1Cc1cccs1	86.0
CC(C)CCn1c(N)c(C(=O)OCC2CCCO2)c2nc3ccccc3nc21 (stereo unspecified)	41.3
Nc1c(C(=O)NCCN2CCOCC2)c2nc3ccccc3nc2n1Cc1ccccc1	82.3
C[n+]1c(-c2ccccc2)c2cc(N)ccc2c2ccc(N)cc21	97.6
COc1ccccc1CCNCc1cc2c(cc1[N+](=O)[O-])OCO2	-192.1*	Rh110 interf act=5.3;Apaf-1 act conf=12.8
COc1ccc(C(=O)Cn2c(NCCCl)nc3ccccc32)cc1	-330.6*	Rh110 interf act=2.2;Apaf-1 act conf=11.8
COCCOC(=O)c1c(N)n(Cc2ccccc2)c2nc3ccccc3nc12	82.6
CCCCn1c(NC(=O)c2ccc(Br)o2)c(C(=O)OCC)c2nc3ccccc3nc21	79.1
Cc1ccc(-c2ccc(=O)n(CCC(=O)N3CCC4(CC3)OCCO4)n2)cc1	-49.2*	Rh110 interf act=2.3;Apaf-1 act conf=11.1
CCn1nc(/C=C/c2ccccc2)nc2c(=O)n(C)c(=O)nc1-2	98.8
Cc1[nH]n(-c2ccccc2)c(=O)c1C(c1ccc([N+](=O)[O-])cc1)c1c(C)[nH]n(-c2ccccc2)c1=O	78.6
COCC(C)OC(=O)c1c(N)n(Cc2ccco2)c2nc3ccccc3nc12 (stereo unspecified)	60.7
COC(=O)C1=C(c2cccc(OCc3ccccc3)c2)C[C@@H]2CC[C@H]1N2C(=O)NC1CCN(Cc2ccccc2)CC1	47.6
O=C1N(CN2CCOCC2)c2ccccc2C1(O)c1c[nH]c2ccccc12 (stereo unspecified)	-79.7*	Rh110 interf act=9.0;Apaf-1 act conf=9.3
COCCCn1c(N)c(C(=O)Nc2ccccc2)c2nc3ccccc3nc21	51.4
CCC(C)NC(=O)c1c(N)n(CC2CCCO2)c2nc3ccccc3nc12 (stereo unspecified)	94.5
SMILES	Apaf-1 act	others
CC(C)CCNC(=O)c1c(N)n(CC2CCCO2)c2nc3ccccc3nc12 (stereo unspecified)	91.3
COc1cc2c(cc1O)C[C@H]1NCCc3cc4c(c-2c31)OCO4	71.0
CN(C)[C@@H]1C(=O)C(C(N)=O)=C(O)[C@@]2(O)C(=O)C3=C(O)c4c(O)cccc4[C@@](C)(O)C3[C@H](O)C12 (stereo partly specified)	-1.5
CCN1/C(=C\C=C\C2=[N+](CC)c3ccccc3C2(C)C)C(C)(C)c2ccccc21	56.4
Cn1c(=O)[nH]c2nncnc2c1=O	68.1
COc1cc2c(cc1OC)-c1c3c(cc4c1[C@@H](C2)N(C)CC4)OCO3	97.5
NS(=O)(=O)c1ccc(N=Nc2c(O)[nH]c(=S)[nH]c2=O)cc1	-137.8*	Rh110 interf act=3.8;Apaf-1 act conf=4.1
CC(C)[C@H]1C(=O)N2CCC[C@H]2[C@]2(O)O[C@](NC(=O)[C@@H]3C=C4c5cccc6[nH]cc(c56)C[C@H]4N(C)C3)(C(C)C)C(=O)N12	94.8
CCC(C)N1C(=O)NC(=O)C2(Cc3c(ccc4ccccc34)N(C)C2)C1=O (stereo unspecified)	64.8
CCCN1CCc2cc(O)cc3c2[C@H]1Cc1ccc(O)c(O)c1-3	44.7
COC(=O)C1=C(c2ccc(F)cc2OCc2ccccc2)C[C@@H]2CC[C@H]1N2C(=O)NC1CCN(Cc2ccccc2)CC1	53.1
CCC(C)NC(=O)c1c(N)n(CCCOC)c2nc3ccccc3nc12 (stereo unspecified)	90.9
CC(C)CC(N(C)C)C1(c2ccc(Cl)cc2)CCC1 (stereo unspecified)	5.1
COCCCn1c(N)c(C(=O)OC(C)COC)c2nc3ccccc3nc21 (stereo unspecified)	74.3
CC(Cc1ccccc1)NC(=O)NC(C)Cc1ccccc1 (stereo unspecified)	-182.0*	Rh110 interf act=-7.7;Apaf-1 act conf=5.0
c1ccc(CCCN2CCN(CCOC(c3ccccc3)c3ccccc3)CC2)cc1	50.7
COC(=O)C1=C(c2ccc(Cl)c(C(F)(F)F)c2)C[C@@H]2CC[C@H]1N2C(=O)NCCOc1ccc(OC)cc1	40.0
CCCCOP(=O)(CN1CCOCC1)OCCCC	-277.6*	Rh110 interf act=2.0;Apaf-1 act conf=7.2
COc1cc2c(cc1O)[C@@H]1Cc3ccc(OC)c(O)c3CN1CC2	93.0
